Screening data (PubChem BioAssay)
KCNK3 inh = human KCNK3 channel inhibition, primary screen. CHO-KCNK3 thallium flux, FluxOR fluorescence; hits give low values. B-score at 10 µM. 340,000 tested, 0.84% active. AID 602410;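 active = B-score under library mean minus 4 SD, starting fluorescence ratio at most library mean plus 5 SD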;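 also: more negative B-score means stronger inhibition of thallium flux through KCNK3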
KCNK9 inh = blocks the human KCNK9 two-pore domain potassium channel; B-score at 10 µM; Q9NPC2; AID 488922; 310,000 tested, 1.2% active; HEK293 KCNK9, FluxOR thallium flux fluorescence; hits give low values;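 active = ratio B-score over 3 SD below the library mean, with starting fluorescence within 5 SD of its mean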;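 also: negative B-score means less thallium flux so channel inhibition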
Target sequence (Q9NPC2 whole entry, looked up, the tested form may be a part): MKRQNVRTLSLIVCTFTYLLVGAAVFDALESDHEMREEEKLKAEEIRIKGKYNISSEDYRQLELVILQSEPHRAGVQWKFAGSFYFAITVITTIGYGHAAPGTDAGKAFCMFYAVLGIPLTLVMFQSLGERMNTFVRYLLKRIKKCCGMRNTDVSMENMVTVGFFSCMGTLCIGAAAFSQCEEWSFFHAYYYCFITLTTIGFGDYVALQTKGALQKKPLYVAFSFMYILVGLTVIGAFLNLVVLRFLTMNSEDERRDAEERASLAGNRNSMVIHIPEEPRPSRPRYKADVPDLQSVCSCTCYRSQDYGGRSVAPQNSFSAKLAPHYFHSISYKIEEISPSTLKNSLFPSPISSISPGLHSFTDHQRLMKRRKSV
hERG protect = hERG (human) protection from proarrhythmic block. CHO-hERG, FluxOR thallium flux, dofetilide IC70 present. activation (rescue from dofetilide block), less the hit threshold, % at 10 µM. 310,000 tested, 0.51% active;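 active = activation above the mean of controls blocked by dofetilide plus 5 SD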;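 also: thallium influx through hERG after potassium depolarization seen as dye fluorescence rise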
Kir21 block = blocks the mouse Kir2.1 inward-rectifier potassium channel; P35561; HEK293-Kir2.1, FluxOR thallium flux fluorescence; hits give low values; B-score at 10 µM; 310,000 tested, 0.85% active; AID 1672;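 active = fluorescence ratio B-score at or below minus 3 SD of library scores, with starting-brightness B-score within 2 SD, cut at about -4.2 in these data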;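 also: channel flux triggered by added potassium and thallium sulfate stimulus; B-score of peak minus minimum fluorescence over baseline after thallium stimulus; more negative B-score means stronger Kir2.1 block with less thallium influx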
KCNQ1 block = human KCNQ1 channel inhibition; P51787; CHO-K1 KCNQ1, FluxOR thallium flux fluorescence; hits give high values; B-score at 10 µM; 310,000 tested, 1.3% active; AID 2642;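 active = compounds whose thallium flux B-score, printed positive for inhibition, exceeds three library SD while starting fluorescence stays within three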;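 also: channel opened by potassium depolarization with thallium stimulus after 20 min compound exposure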
KCNQ1 pot = human KCNQ1 channel potentiation or activation. P51787. CHO-K1 KCNQ1, thallium flux FluxOR fluorescence; hits give high values. B-score at 10 µM. 310,000 tested, 0.35% active. AID 2648;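 active = fluorescence ratio B-score, a plate-corrected score, at least three library SD, with initial intensity B-score within 5 SD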
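Assay system: stable KCNQ1 CHO-K1 line; medium: assay buffer, equal DMSO in all wells; timing: 90 min dye loading and 20 min compound exposure, both at room temperature; technique: kinetic FluxOR thallium fluorescence, 10-s 1-Hz baseline, 110-s post-stimulus read; read-out basis: B score of baseline-normalized fluorescence ratio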
KCNK9 block conf = confirmation of human KCNK9 potassium channel inhibitors; 4,900 tested, 43% active; inhibition, % at 10 µM; HEK293 KCNK9 cells, FluxOR thallium flux fluorescence; shares compounds with KCNK9 inh;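 active = thallium signal inhibited by more than 5 SD of the compound-free buffer control wells, on both duplicate plates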
Kir21 sel = tests whether KCNK9 modulators also affect mouse Kir2.1; 4,900 tested, 4% active; inhibition, % at 10 µM; shares compounds with KCNK9 inh; Kir2.1 cells, FluxOR thallium flux fluorescence; AID 492993;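 active = thallium signal drop more than 5 SD beyond the mean of the no-compound control wells, seen in both duplicate plates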;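 also: signal is fluorescence rise after thallium addition divided by baseline fluorescence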
HEK293 Tl ctr = second counter-screen for KCNK9 modulators: effect in non-induced cells; shares compounds with KCNK9 inh; non-induced KCNK9-HEK293, FluxOR thallium flux; inhibition, % at 10 µM; 4,900 tested, 40% active; AID 492997;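 active = thallium signal drop beyond 5 SD of the untreated control mean, on both duplicate plates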
Large screens that a line does not name were inactive (follow-up assays come after a bar, where shown). An excerpt weighted towards active compounds, which were near 3.8% of everything screened.

CCc1ccc(NC(=O)CSc2nc(=O)n(CCCN(C)C)c3c2CCC3)cc1	none
Cc1cccc(NC(=O)CN(C)C(=O)C2CC2)c1C	none (no result: KCNK9 inh, hERG protect, Kir21 block, KCNQ1 block, KCNQ1 pot)
COc1ccc(C)cc1Nc1n[n+](-c2ccccc2)c(-c2c(Cl)cccc2Cl)s1	KCNK9 inh -15, KCNQ1 block 11 (no result: KCNK3 inh) | KCNK9 block conf 64% | Kir21 sel 33% | HEK293 Tl ctr 36%
O=S(=O)(NCC(c1ccco1)N1CCCCC1)c1ccccc1C(F)(F)F (stereo not drawn)	none (no result: KCNK9 inh, hERG protect, Kir21 block, KCNQ1 block, KCNQ1 pot)
COCCCNC(=O)Cn1cc(/C=C(\C#N)C(=O)NC2CC2)c2ccccc21	none
CN1CCN(C2=C(Cl)C(=O)C(c3cnc(N4CCCCC4)s3)=C(Cl)C2=O)CC1	KCNK9 inh -17, KCNQ1 block 16 | KCNK9 block conf inactive | Kir21 sel inactive | HEK293 Tl ctr 38%
CN(C)/N=C/c1ccc(Sc2ccccc2[N+](=O)[O-])o1	none | KCNK9 block conf inactive | Kir21 sel inactive | HEK293 Tl ctr inactive
NS(=O)(=O)c1ccc(CNC(=O)c2ccc3c(=O)n4c(nc3c2)CCC4)cc1	none
CCN(C(=O)CSc1nc2cc(Cl)ccc2c(=O)n1Cc1ccco1)C1CCS(=O)(=O)C1 (stereo not drawn)	KCNK9 inh -10 | KCNK9 block conf inactive | Kir21 sel inactive | HEK293 Tl ctr inactive
O=C(c1coc2ccc(O)c(CN3CCOCC3)c12)C1CC1	none
COC(=O)C1=C(C)N(C)C(C)=C(C(=O)OC)C1c1ccncc1	none
Cc1cc(C(=O)COC(=O)CCC(=O)c2ccc3c(c2)OCCO3)c(C)n1Cc1ccco1	none | KCNK9 block conf inactive | Kir21 sel inactive | HEK293 Tl ctr inactive
CCn1ncc(CN2CCCC(C(=O)c3cccc(OC(C)C)c3)C2)c1C (stereo not drawn)	none | KCNK9 block conf inactive | Kir21 sel inactive | HEK293 Tl ctr inactive
Cc1ccc(CSc2nc3ccccc3c(=O)n2CCCC(=O)NCc2ccco2)cc1	none
CCC(=O)N(CCC1(c2ccccc2OC)CCOC(C(C)C)C1)Cc1ccco1 (stereo not drawn)	KCNK9 inh -14 | KCNK9 block conf 47% | Kir21 sel inactive | HEK293 Tl ctr 46%
CCCCc1ccc(S(=O)(=O)Nc2nnc(C)s2)cc1	none
Brc1ccccc1-c1nnc2sc(Cc3ccccc3)nn12	KCNK9 inh -15 | KCNK9 block conf 36% | Kir21 sel inactive | HEK293 Tl ctr 26%
CCOC(=O)C1=C(C)NC(=O)NC1/C=C/c1ccccc1OC (stereo not drawn)	none
O=C(Nc1cccc(-c2nc3cccnc3s2)c1)c1ccco1	none
CC(C)CCC(C)N=Cc1c(O)n(Cc2ccccc2)c(=O)c2ccccc12 (stereo not drawn)	KCNK9 inh -13 | KCNK9 block conf 74% | Kir21 sel inactive | HEK293 Tl ctr 44%
O=c1[nH]c(C2CCCN(S(=O)(=O)c3ccccc3)C2)nc2c1nnn2Cc1ccccc1Br (stereo not drawn)	none
Cc1cccn2c(=O)c(/C=C(\C#N)C(=O)NCc3ccco3)c(N3CCCCC3)nc12	none
CC(C)(C)c1ccc(C(=O)NCCNC(=O)c2ccco2)cc1	none
O=S(=O)(c1ccccc1F)N1CCN(CCc2ccccc2)CC1	none | KCNK9 block conf inactive | Kir21 sel inactive | HEK293 Tl ctr inactive
COc1ccc(OCC(=O)Nc2cc(S(=O)(=O)N3CCCC3)ccc2Cl)cc1	none (no result: KCNK9 inh, hERG protect, Kir21 block, KCNQ1 block, KCNQ1 pot)
